These results are taken from ChEMBL document CHEMBL1806361, “Discovery of potent, selective, and orally bioavailable quinoline-based dipeptidyl peptidase IV inhibitors targeting Lys554” (Bioorg Med Chem, 2011).

The nature of data set [1]: Solubility of the compound in water at pH 6.8 by HPLC analysis. The data set is classed as physicochemical.
Data set [2] in a line: Metabolic stability in human liver microsomes at 1 uM after 60 mins by HPLC with UV detectors in presence of NADPH. The data set is classed as ADME, Microsome. The conditions noted are these: read-out: Stability. The essentials: (§1)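 Hepatic microsomes (0.2 mg protein/mL final) and compound (1 µM final) were mixed on ice. Reaction started with NADPH, run 60 min at 37 °C, and stopped with ice-cold acetonitrile. Zero-time controls were quenched before compound addition.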

Data set [3] in a line: Metabolic stability in dog liver microsomes at 1 uM after 60 mins by HPLC with UV detectors in presence of NADPH. The conditions noted are these: read-out: Stability. It counts as ADME, Canis lupus familiaris, Microsome. The procedure, abridged: as §1
Data set [4] can be described thus: Metabolic stability in rat liver microsomes at 1 uM after 60 mins by HPLC with UV detectors in presence of NADPH. The settings on record: read-out: Stability. The data set is classed as ADME, Microsome. The essentials:
as §1

The nature of data set [5]: Volume of distribution at steady state in rat at 1 mg/kg, po and 0.1 mg/kg, iv by LC/MS/MS. The data set is classed as ADME, organism-based. The settings on record: in vivo, read-out: Vdss. The essentials: (§2)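 Compound given orally at 1.0 mg/kg and intravenously at 0.1 mg/kg to rats and dogs. Blood sampled after dosing and spun to plasma. Plasma deproteinized with acetonitrile containing internal standard, then centrifuged. Supernatant diluted in 0.01 M ammonium acetate and spun again before LC/MS/MS quantitation. Values are means and SD of three experiments.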

The test system of data set [6] is Rattus norvegicus. Briefly: AUC in rat at 1 mg/kg, po by LC/MS/MS. Also noted: dose 1 mg/kg, route oral. The settings on record: in vivo. It counts as ADME, organism-based, Plasma. The procedure, abridged:
as §2

The test system of data set [7] is Rattus norvegicus. Briefly: Oral bioavailability in rat at 1 mg/kg by LC/MS/MS. The data set is classed as ADME, organism-based. The conditions noted are these: in vivo. The procedure, abridged: as §2
Data set [8] is described as follows: Volume of distribution at steady state in dog at 1 mg/kg, po and 0.1 mg/kg, iv by LC/MS/MS. The settings on record: in vivo, read-out: Vdss. The data set is classed as ADME, organism-based, Canis lupus familiaris. The procedure, abridged: as §2
The test system of data set [9] is Canis familiaris. Description: AUC in dog at 1 mg/kg, po by LC/MS/MS. It counts as ADME, organism-based, Canis lupus familiaris, Plasma. Also noted: dose 1 mg/kg, route oral. The conditions noted are these: in vivo. The procedure, abridged: as §2
For data set [10], the system named is Canis familiaris. Description: Oral bioavailability in dog at 1 mg/kg by LC/MS/MS. It counts as ADME, organism-based, Canis lupus familiaris. The settings on record: in vivo. The essentials: as §2

The compound `Cc1ccc(-c2c(CN)c(CC(C)C)nc3ccc(N4CC(=O)NCC4=O)cc23)cc1.Cl.Cl` showed a solubility in data set [1] greater than 5000 µg/mL. The microsomal CLint at 1 µM in [2] was found to be 16 µL/min/mg; in data set [3], 2 µL/min/mg; in data set [4], 96 µL/min/mg. The Vd in data set [5] is 10.7 L/kg; in data set [8], 1.49 L/kg. In addition, the AUC in the data set on Rattus norvegicus [6] amounted to 28.5 ng·h/mL; in the data set on Canis familiaris [9] it was 1410 ng·h/mL. Besides, the F was 8% in the data set with Rattus norvegicus [7] and 49.2% with Canis familiaris [10].
